Activity calls are given as the source filed them. The rule behind the calls is not given here.

Test [1] deals with T1, Glutathione S-transferase (Plasmodium yoelii yoelii) (UniProt Q7REH6).
T1 sequence (whole entry): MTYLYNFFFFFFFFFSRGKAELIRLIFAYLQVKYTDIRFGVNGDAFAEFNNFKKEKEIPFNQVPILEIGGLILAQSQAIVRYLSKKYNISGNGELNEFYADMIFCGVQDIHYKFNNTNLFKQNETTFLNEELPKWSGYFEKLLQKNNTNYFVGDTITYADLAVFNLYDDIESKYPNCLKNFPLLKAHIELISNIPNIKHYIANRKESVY
Nature of the test: Inhibition of Glutathione S-transferase in Plasmodium yoelii nigeriensis isolated from infected mice (Mus musculus) (oral); NI denotes nil inhibition. The method, boiled down: (§1)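 Swiss albino mice carried P. yoelii nigeriensis tolerant to CQ up to 120 mg/kg. They received compound orally at 15 mg/kg body wt for 5 days. Parasites were then isolated from blood by density gradient centrifugation and saponin lysis, and enzyme inhibition was measured as percent inhibition.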

The subject of test [2] is Plasmodium yoelii nigeriensis. Nature of the test: In Vitro inhibition of Heme Oxygenase in Cell-free parasite Plasmodium yoelii at concentration 50 uM. The test is classed as functional. The method, boiled down:
(§2)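 Heme oxygenase activity was measured as bilirubin formation in a post-mitochondrial fraction. The parasite enzyme came from cell-free P. yoelii, isolated from infected blood by density gradient centrifugation and saponin lysis. The host enzyme came from infected liver. Compounds were tested at 10–100 µM and preincubated for 10 min before the reaction was started.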

For test [3], the species on record is Mus musculus. Nature of the test: In Vitro inhibition of Heme Oxygenase in Plasmodium yoelii (host) at concentration 10 uM. The test is classed as functional. In a few lines: as §2
Test [4] is filed under the species Mus musculus. Kind of test: In Vitro inhibition of Heme Oxygenase in Plasmodium yoelii (host) at concentration 100 uM. It counts as functional. The method, boiled down:
(§3)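 In vitro heme oxygenase, cell-free: post-mitochondrial fractions of P. yoelii parasites and of infected host liver. Test compounds at 10-100 µM were preincubated 10 min in the assay system before the enzyme reaction started. Activity was followed as bilirubin formation and expressed as % inhibition.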

The species named for test [5] is Mus musculus. Kind of test: In Vitro inhibition of Heme Oxygenase in Plasmodium yoelii (host) at concentration 50 uM. It counts as functional. In a few lines:
as §3

Test [6] concerns Plasmodium yoelii nigeriensis. Nature of the test: In Vitro inhibition of Heme Oxygenase in Cell-free parasite Plasmodium yoelii at concentration 10 uM. It counts as functional. The method, boiled down: as §2
For test [7], the system named is Plasmodium yoelii nigeriensis. Kind of test: In Vitro inhibition of Heme Oxygenase in Cell-free parasite Plasmodium yoelii at concentration 100 uM. It counts as functional. In a few lines: as §2
In test [8] the test system is Plasmodium yoelii nigeriensis. Kind of test: Inhibition of heme oxygenase in Plasmodium yoelii nigeriensis isolated from infected mice (Mus musculus) (oral); NI denotes no inhibition. It counts as functional, organism-based. The method, boiled down: as §1
A short description of test [9]: In Vitro evaluation on percentage inhibition in Heme Oxygenase at concentration 10 (uM)of infected host. In a few lines:
as §2

The nature of test [10]: (§4) In Vitro evaluation on percentage inhibition in Heme Oxygenase at concentration 100 (uM) of infected host. The method, boiled down: as §2
A short description of test [11]: In Vitro evaluation on percentage inhibition in Heme Oxygenase at concentration 50(uM) of infected host. In a few lines: as §2
The target in test [12] is T1, Glutathione S-transferase (Plasmodium yoelii yoelii). Kind of test: Inhibition of Glutathione S-transferase in Plasmodium yoelii nigeriensis isolated from infected mice (Mus musculus) (oral). Conditions: concentration not given here. In a few lines: as §1
Test [13] relates to Plasmodium yoelii nigeriensis. Kind of test: In Vitro inhibition of Heme Oxygenase in Cell-free parasite Plasmodium yoelii at concentration 10 uM;NI denotes nil inhibition. The test is classed as functional. The method, boiled down: as §2
The test system of test [14] is Plasmodium yoelii nigeriensis. Kind of test: In Vitro inhibition of Heme Oxygenase in Cell-free parasite Plasmodium yoelii at concentration 100 uM;NI denotes nil inhibition. The test is classed as functional. In a few lines:
as §2

Test [15] has as its system Plasmodium yoelii nigeriensis. Kind of test: In Vitro inhibition of Heme Oxygenase in Cell-free parasite Plasmodium yoelii at concentration 50 uM; NI denotes nil inhibition. It counts as functional. The method, boiled down: as §2
The test system of test [16] is Plasmodium yoelii nigeriensis. Nature of the test: Inhibition of heme oxygenase in Plasmodium yoelii nigeriensis isolated from infected mice (Mus musculus) (oral); NI denotes nil inhibition. It counts as functional, organism-based. The method, boiled down: as §1
Test [17] is filed under the species Mus musculus. The description is as §4. In a few lines: (§5)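 Heme oxygenase from liver of P. yoelii-infected host, post-mitochondrial fraction, run as the host-enzyme counterpart to the cell-free parasite assay. Test compounds at 10-100 µM were preincubated in the assay system for 10 min before starting the reaction. Activity was followed by bilirubin formation and reported as percent inhibition.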

Test [18] is filed under the species Mus musculus. Nature of the test: In Vitro evaluation on percentage inhibition in Heme Oxygenase at concentration 50 (uM) of infected host. In a few lines:
as §5

For test [19], the system named is Plasmodium yoelii nigeriensis. Kind of test: In Vitro inhibition of Heme Oxygenase in Cell-free parasite Plasmodium yoelii at concentration 50 uM;NI denotes nil inhibition. The test is classed as functional. In a few lines:
as §2

The test system of test [20] is Plasmodium yoelii nigeriensis. Nature of the test: Inhibition of heme oxygenase in Plasmodium yoelii nigeriensis isolated from infected mice (Mus musculus) (oral). The test is classed as functional. The method, boiled down: as §1
In test [21] the test system is Plasmodium yoelii nigeriensis. Kind of test: In Vitro evaluation on percentage inhibition in Heme Oxygenase at concentration 100(uM) of Cell-free parasite Plasmodium yoelii. The test is classed as functional. The method, boiled down:
as §2

The test system of test [22] is Plasmodium yoelii nigeriensis. Nature of the test: In Vitro evaluation on percentage inhibition in Heme Oxygenase at concentration 100 (uM) of Cell-free parasite Plasmodium yoelii. It counts as functional. In a few lines: as §2

With `CCN(CC)CCCN1CC/C(=C\c2ccc(OCc3ccccc3)cc2)C1`, the NI entry in test [1] was “No inhibition”. For the same compound, the inhibition (usually the percentage by which the read-out fell short of the control) in test [2] amounted to 37%; in the test filed under Mus musculus [3], 24%; in the test filed under Mus musculus [4] it was 69%; in the test listed under Mus musculus [5], 63%; in test [6], 28%; in test [7], 64%. In addition, the NI entry in test [8] is “inactive”.
In the case of `CCN(CC)CCCN1CC/C(=C\c2ccccc2)C1`, in test [1], the NI entry was “No inhibition”. Besides, the inhibition in test [2] came out at 64%; in [9], 10%; in test [10], 65%; in test [11] it was 65%; in test [6], 52%; in [7], 82%. For the same compound, the NI result in test [8] was “inactive”.
`CCN(CC)CCCN1CC/C(=C\c2ccc3c(c2)OCO3)C1`: the inhibition in test [12] amounted to 10%; in test [2], 100%; in test [6] it was 100%; in test [7], 100%. Further, the NI entry in [13], in test [14], in test [15] and in [16] was “No inhibition” in each case.
For the compound `COc1ccc(CCN(C)CCCC(C#N)(c2ccc(OC)c(OC)c2)C(C)C)cc1OC` (stereo not given), the inhibition in test [2] turned out to be 100%; in the test filed under Mus musculus [17] it was 19%; in the test listed under Mus musculus [18], 15%; in [7], 100%.
Take `CCN(CC)CCCN1CC/C(=C\c2ccc(OC)c(OC)c2)C1`: the inhibition in [12] is 80%; in test [2] it was 100%; in test [6] it was 100%; in test [7], 100%. For the same compound, the NI result in test [13], in [14] and in test [19] was “No inhibition” each time. For the same compound, in test [20], the Inhibition (in general, the percentage by which the read-out fell short of the control) is given as 100%.
As for `COc1ccc([C@@H]2Sc3ccccc3N(CCN(C)C)C(=O)[C@@H]2OC(C)=O)cc1`, the inhibition was 12.5% in test [2], 29% in [21], 84% in test [10] and 41% in test [11].
Consider `CN(C)CCCN1c2ccccc2Sc2ccc(Cl)cc21`, for which the inhibition in [2] came to 85%; in test [22], 100%.
As to `CCN(CC)CCCN1CC/C(=C\c2ccc(OCCN3CCCC3)cc2)C1`, the inhibition in [12] turned out to be 90%; in test [2], 100%; in test [6], 100%; in [7], 100%. The NI result in test [13], in test [14] and in test [19] was “No inhibition” throughout. The compound further registered an Inhibition in test [20] of 79%.

Source of the values: ChEMBL document CHEMBL1133641, “A new class of potential chloroquine-resistance reversal agents for Plasmodia: syntheses and biological evaluation of 1-(3'-diethylaminopropyl)-3-(substituted phenylmethylene)pyrrolidines” (2000).
